From ChEMBL document CHEMBL3108700, “Designing anti-inflammatory drugs from parasitic worms: a synthetic small molecule analogue of the Acanthocheilonema viteae product ES-62 prevents development of collagen-induced arthritis” (J Med Chem, 2013)
The source made the active and inactive calls. How the calls were made is not given here.

Key:
[1] = molecular target: T1, Toll-like receptor 9 (Mus musculus) (UniProt Q9EQU3); assay: Inhibition of TLR9 in BALB/c mouse BMDM assessed as downregulation of CpG-stimulated IL-6 level at 5 ug/ml preincubated for 18 hrs followed by CpG challenge measured after 24 hrs by ELISA relative to control
T1 sequence (whole entry): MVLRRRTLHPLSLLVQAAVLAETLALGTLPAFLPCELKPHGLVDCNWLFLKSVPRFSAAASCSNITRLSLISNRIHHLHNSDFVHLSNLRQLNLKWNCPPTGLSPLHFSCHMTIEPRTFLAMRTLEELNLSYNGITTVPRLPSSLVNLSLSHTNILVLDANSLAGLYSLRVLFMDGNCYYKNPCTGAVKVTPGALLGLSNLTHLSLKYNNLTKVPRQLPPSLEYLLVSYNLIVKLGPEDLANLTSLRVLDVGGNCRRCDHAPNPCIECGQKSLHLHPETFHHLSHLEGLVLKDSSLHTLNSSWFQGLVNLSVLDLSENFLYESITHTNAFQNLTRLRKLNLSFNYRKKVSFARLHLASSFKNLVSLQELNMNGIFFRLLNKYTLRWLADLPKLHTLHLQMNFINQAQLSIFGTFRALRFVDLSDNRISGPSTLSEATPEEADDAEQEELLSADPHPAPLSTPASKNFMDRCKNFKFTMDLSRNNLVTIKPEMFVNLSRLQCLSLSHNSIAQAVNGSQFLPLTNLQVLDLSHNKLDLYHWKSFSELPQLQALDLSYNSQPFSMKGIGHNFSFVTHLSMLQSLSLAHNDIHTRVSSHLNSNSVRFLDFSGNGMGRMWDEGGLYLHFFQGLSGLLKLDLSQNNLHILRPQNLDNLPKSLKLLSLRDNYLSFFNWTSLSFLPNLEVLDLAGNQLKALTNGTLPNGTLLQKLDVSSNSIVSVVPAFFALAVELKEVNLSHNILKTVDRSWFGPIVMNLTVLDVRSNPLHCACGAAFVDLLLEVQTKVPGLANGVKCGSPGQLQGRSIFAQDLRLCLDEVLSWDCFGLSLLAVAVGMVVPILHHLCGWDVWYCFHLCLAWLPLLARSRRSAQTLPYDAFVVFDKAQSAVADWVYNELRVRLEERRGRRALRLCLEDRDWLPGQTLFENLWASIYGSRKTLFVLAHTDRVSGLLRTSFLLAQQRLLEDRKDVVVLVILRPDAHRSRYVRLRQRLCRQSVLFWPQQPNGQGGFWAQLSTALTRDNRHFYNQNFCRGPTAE
Procedure, shortened: (§1)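 BALB/c male bone marrow macrophages were differentiated 7 days with L929 supernatant (≥99% CD11b+/F4/80+). Cells were plated at 2 × 10^5/well in triplicate, rested overnight, and given compounds at 5 μg/mL for 18 h. They were then stimulated with 100 ng/mL S. minnesota LPS, 10 ng/mL Pam3CSK4 (BLP) or 0.01 μM CpG for 24 h. Supernatant IL-12p40 and IL-6 were measured by ELISA (sensitivity 16 pg/mL).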

[2] = molecular target: T1, Toll-like receptor 9 (Mus musculus); assay: Inhibition of TLR9 in BALB/c mouse BMDM assessed as downregulation of CpG-stimulated IL-12p40 level at 5 ug/ml preincubated for 18 hrs followed by CpG challenge measured after 24 hrs by ELISA relative to control; procedure, shortened: as §1
TLR2/TLR6 (Mus musculus) [3] = molecular target: T2, TLR2/TLR6 (Mus musculus) (UniProt Q9QUN7+Q9EPW9); assay: Inhibition of TLR2/6 in BALB/c mouse BMDM assessed as downregulation of BLP-stimulated IL-6 level at 5 ug/ml preincubated for 18 hrs followed by BLP challenge measured after 24 hrs by ELISA relative to control; assay type: protein-complex assay; procedure, shortened: as §1
TLR2/TLR6 (Mus musculus) [4] = molecular target: T2, TLR2/TLR6 (Mus musculus); assay: Inhibition of TLR2/6 in BALB/c mouse BMDM assessed as downregulation of BLP-stimulated IL-12p40 level at 5 ug/ml preincubated for 18 hrs followed by BLP challenge measured after 24 hrs by ELISA relative to control; assay type: protein-complex assay; procedure, shortened: as §1
[5] = molecular target: T3, Toll-like receptor 4 (Mus musculus) (UniProt Q9QUK6); assay: Inhibition of TLR4 in BALB/c mouse BMDM assessed as downregulation of LPS-stimulated IL-6 level at 5 ug/ml preincubated for 18 hrs followed by LPS challenge measured after 24 hrs by ELISA relative to control; procedure, shortened: as §1
T3 sequence (whole entry): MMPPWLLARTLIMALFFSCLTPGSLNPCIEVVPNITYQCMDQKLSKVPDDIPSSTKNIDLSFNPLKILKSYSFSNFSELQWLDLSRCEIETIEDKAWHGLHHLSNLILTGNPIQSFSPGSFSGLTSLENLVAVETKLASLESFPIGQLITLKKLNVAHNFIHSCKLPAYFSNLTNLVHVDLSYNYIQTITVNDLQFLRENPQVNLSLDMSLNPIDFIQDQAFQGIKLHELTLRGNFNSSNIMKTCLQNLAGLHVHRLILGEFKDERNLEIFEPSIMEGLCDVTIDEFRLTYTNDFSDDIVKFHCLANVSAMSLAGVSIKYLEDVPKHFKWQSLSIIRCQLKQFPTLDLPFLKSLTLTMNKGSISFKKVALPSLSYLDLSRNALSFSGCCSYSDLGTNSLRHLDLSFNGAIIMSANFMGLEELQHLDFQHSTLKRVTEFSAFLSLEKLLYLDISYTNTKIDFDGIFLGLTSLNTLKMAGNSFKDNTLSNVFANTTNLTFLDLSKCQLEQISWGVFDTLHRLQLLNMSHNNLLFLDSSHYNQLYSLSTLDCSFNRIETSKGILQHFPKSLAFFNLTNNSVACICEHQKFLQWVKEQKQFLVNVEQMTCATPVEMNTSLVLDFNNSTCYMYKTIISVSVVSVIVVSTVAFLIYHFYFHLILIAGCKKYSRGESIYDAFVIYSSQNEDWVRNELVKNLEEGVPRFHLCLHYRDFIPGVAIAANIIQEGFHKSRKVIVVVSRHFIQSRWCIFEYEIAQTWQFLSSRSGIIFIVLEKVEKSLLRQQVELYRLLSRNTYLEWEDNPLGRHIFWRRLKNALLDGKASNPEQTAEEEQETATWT

[6] = molecular target: T3, Toll-like receptor 4 (Mus musculus); assay: Inhibition of TLR4 in BALB/c mouse BMDM assessed as downregulation of LPS-stimulated IL-12p40 level at 5 ug/ml preincubated for 18 hrs followed by LPS challenge measured after 24 hrs by ELISA relative to control; procedure, shortened: as §1

| Structure (SMILES) | inhibition [1] | inhibition [2] | inhibition (TLR2/TLR6 (Mus musculus) [3]) | inhibition (TLR2/TLR6 (Mus musculus) [4]) | inhibition [5] | inhibition [6] |
| --- | --- | --- | --- | --- | --- | --- |
| CN(C)CCCNS(=O)(=O)Cc1ccc(Br)cc1 | inactive | inactive | inactive | inactive | inactive | inactive |
| C[N+]1(CCS(=O)(=O)Cc2ccc(Br)cc2)CCCC1 | inactive | inactive | inactive | Active | Active | Active |
| CN(C)CCN(C)CCS(=O)(=O)Cc1ccc(F)cc1 | inactive | inactive | inactive | Active | inactive | inactive |
| O=S(=O)(CCN1CCCC1)c1ccccc1 | inactive | inactive | inactive | Active | inactive | inactive |
| Cc1ccc(CS(=O)(=O)NCCCN(C)C)cc1 | inactive | inactive | inactive | inactive | inactive | inactive |
| O=S(=O)(CCN1CCOCC1)c1ccccc1 | inactive | inactive | inactive | Active | inactive | inactive |
| COc1cccc(C(=O)NCCN(C)C)c1 | Active | inactive | inactive | Active | inactive | Active |
| Cc1ccc(CS(=O)(=O)NCCN2CCCC2)cc1 | inactive | inactive | inactive | inactive | inactive | inactive |
| O=S(=O)(Cc1ccc(F)cc1)NCCN1CCCC1 | inactive | inactive | inactive | inactive | inactive | inactive |
| O=[N+]([O-])c1ccc(CNS(=O)(=O)CCN2CCOCC2)cc1 | inactive | inactive | inactive | inactive | inactive | inactive |
| O=S(=O)(Cc1ccc(Br)cc1)NCCN1CCCC1 | inactive | inactive | inactive | inactive | inactive | inactive |
| CN(C)CCN(C)CCS(=O)(=O)Nc1ccc(F)cc1 | inactive | inactive | inactive | inactive | inactive | Active |
| C[N+](C)(C)CCS(=O)(=O)Cc1ccc(Br)cc1 | inactive | inactive | inactive | inactive | inactive | inactive |
| CC(C)(C)NCCS(=O)(=O)c1ccccc1 | inactive | inactive | inactive | Active | inactive | inactive |
| COc1ccc2c(CS(=O)(=O)NCCN3CCOCC3)cc(=O)oc2c1 | inactive | inactive | inactive | Active | inactive | Active |
| O=S(=O)(CCN1CCOCC1)NCc1ccccc1 | inactive | inactive | inactive | inactive | inactive | inactive |
| O=S(=O)(CCN1CCOCC1)NCc1ccc(F)cc1 | Active | Active | Active | inactive | Active | inactive |
| CC(C)NCCS(=O)(=O)c1ccccc1 | inactive | inactive | inactive | Active | inactive | inactive |
| CN(C)CCN(C)CCS(=O)(=O)NCc1ccc(Br)cc1 | inactive | Active | Active | inactive | inactive | Active |
| CCCNCCS(=O)(=O)c1ccccc1 | inactive | inactive | Active | Active | inactive | inactive |
| C[N+]1(CCCS(=O)(=O)Cc2ccc(Br)cc2)CCCC1 | inactive | inactive | inactive | inactive | inactive | inactive |
| Cc1ccc(CS(=O)(=O)CCC[N+]2(C)CCCC2)cc1 | inactive | inactive | inactive | inactive | inactive | inactive |
| Cc1ccc(CS(=O)(=O)CC[N+](C)(C)C)cc1 | Active | Active | inactive | Active | inactive | Active |
| CC[C@H](C)NCCS(=O)(=O)Cc1cccc(F)c1 | inactive | inactive | inactive | inactive | inactive | inactive |
